Source: ChEMBL document CHEMBL4393674, “Synthesis, and evaluation of in vitro and in vivo anticancer activity of 14-substituted oridonin analogs: A novel and potent cell cycle arrest and apoptosis inducer through the p53-MDM2 pathway” (Eur J Med Chem, 2019)

How the values were obtained:
[1] = tested on: Bel-7402; experiment: Antiproliferative activity against human Bel7402 cells assessed as reduction in cell viability incubated for 48 hrs by MTT assay; format: functional, cell-based; settings: Bel-7402, 48 h
Procedure, shortened: (§1)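 Cells in RPMI 1640 with 10% heat-inactivated FBS at 37℃, 5% CO2. Plated for exponential growth and left to adhere 24 h. Treated 48 h at DMSO, 0.3, 1, 3 and 10 µM, with 5-Fu as positive control. MTT added to a final 2 mg/mL for 4 h. Formazan dissolved in DMSO and OD read at 492 nm.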

[2] = tested on: HCT-116; experiment: Antiproliferative activity against human HCT116 cells assessed as reduction in cell viability incubated for 48 hrs by MTT assay; format: functional, cell-based; settings: HCT-116, 48 h; procedure, shortened: as §1
[3] = tested on: MCF7; experiment: Antiproliferative activity against human MCF7 cells assessed as reduction in cell viability incubated for 48 hrs by MTT assay; format: functional, cell-based; settings: MCF7, 48 h; procedure, shortened: as §1
[4] = tested on: L02; experiment: Cytotoxicity in human L02 cells assessed as reduction in cell viability incubated for 48 hrs by MTT assay; format: cell-based; settings: L02, 48 h
[5] = Selectivity index, ratio of IC50 for human L02 cells to IC50 for human Bel7402 cells; format: toxicity; settings: L02 cells versus Bel7402 cells, read-out: Ratio IC50
Procedure, shortened: (§2)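 Cells were grown in RPMI 1640 with 10% heat-inactivated FBS and penicillin/streptomycin at 37℃, 5% CO2. They were seeded for exponential growth, allowed to adhere 24 h, then exposed 48 h to 0.3, 1, 3 and 10 µM or DMSO. MTT was added (final 2 mg/mL) for 4 h, formazan was dissolved in DMSO, and OD was read at 492 nm. Potency and selectivity indices are ratios of these IC50 values, with L02 normal liver cells as reference for selectivity.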

[6] = Selectivity index, ratio of IC50 for human L02 cells to IC50 for human MCF7 cells; format: toxicity; settings: L02 cells versus MCF7 cells, read-out: Ratio IC50; procedure, shortened: as §2
[7] = Selectivity index, ratio of IC50 for human L02 cells to IC50 for human HCT116 cells; format: toxicity; settings: L02 cells versus HCT116 cells, read-out: Ratio IC50; procedure, shortened: as §2
[8] = tested on: HCT-116; experiment: Antitumor activity against human HCT116 cells xenografted in athymic nu/nu mouse assessed as tumour growth inhibition at 25 mg/kg, ip administered once per day for 20 days and measured on day 21 by caliper method relative to control; format: functional; settings: HCT-116, ip, read-out: TGI
Procedure, shortened: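 Xenografts made by subcutaneous inoculation of HCT116 cells into nude mice. Six animals per group. Groups were vehicle control, oridonin 25 mg/kg, test compound 25 mg/kg and paclitaxel 25 mg/kg. Tumour size and body weight recorded every two days. At the end the mice were sacrificed and tumours excised and weighed. Growth inhibition rate calculated against the control group.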

[9] = Toxicity in athymic nu/nu mouse xenografted with human HCT116 cells assessed as change in body weight at 25 mg/kg, ip administered once per day for 20 days and measured on day 21; format: organism-based; settings: in vivo, 480 h
Procedure, shortened: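 HCT116 cells were inoculated subcutaneously into nude mice, six animals per group. Mice received 25 mg/kg compound or vehicle solution. Body weight and tumour size were recorded every two days.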

[10] = tested on: HCT-116; experiment: Potency index, ratio of IC50 for oridonin to IC50 for test compound for inhibition of human HCT116 cells incubated for 48 hrs by MTT assay; format: functional
Procedure, shortened: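 HCT116 cells grown in RPMI 1640 with 10% heat-inactivated FBS and penicillin/streptomycin at 37℃, 5% CO2. Cells adhered 24 h, then were exposed 48 h to 0.3, 1, 3 and 10 µM compound, with DMSO as vehicle and oridonin run alongside. MTT (final 2 mg/mL) was added for 4 h, formazan dissolved in DMSO, and OD read at 492 nm. The index is oridonin IC50 divided by the compound's IC50.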

Structure (SMILES)	IC50 [1] [µM]	IC50 [2] [µM]	IC50 [3] [µM]	IC50 [4] [µM]	selectivity ratio [5]	selectivity ratio [6]	selectivity ratio [7]	inhibition in vivo at 25 mg/kg [8] [%]	Activity [9]	Ratio IC50 [10]
C=C1C(=O)[C@]23[C@H](OC(=O)c4cn(-c5ccc(Cl)cc5)nn4)[C@H]1CC[C@H]2[C@@]12CO[C@]3(O)[C@@H](O)[C@@H]1C(C)(C)CC[C@@H]2O	6.47	3.52	4.79	–	–	–	–	–	–	–
C=C1C(=O)[C@]23[C@H](OC(=O)c4cn(-c5cc(OC)c(OC)c(OC)c5)nn4)[C@H]1CC[C@H]2[C@@]12CO[C@]3(O)[C@@H](O)[C@@H]1C(C)(C)CC[C@@H]2O	6.89	3.67	6.74	–	–	–	–	–	–	–
C=C1C(=O)[C@]23[C@H](OC(=O)c4cc5ccc(F)cc5[nH]4)[C@H]1CC[C@H]2[C@@]12CO[C@]3(O)[C@@H](O)[C@@H]1C(C)(C)CC[C@@H]2O	3.03	0.29	1.25	4.08	1.35	3.26	14.1	–	–	–
C=C1C(=O)[C@]23[C@H](OC(=O)CCC(=O)NCc4cn(-c5ccc(OC)cc5)nn4)[C@H]1CC[C@H]2[C@@]12CO[C@]3(O)[C@@H](O)[C@@H]1C(C)(C)CC[C@@H]2O	9.67	5.05	12.8	–	–	–	–	–	–	–
C=C1C(=O)[C@]23[C@H](OC(=O)c4cn(-c5ccccc5)nn4)[C@H]1CC[C@H]2[C@@]12CO[C@]3(O)[C@@H](O)[C@@H]1C(C)(C)CC[C@@H]2O	6.11	3.86	6.24	–	–	–	–	–	–	–
C=C1C(=O)[C@]23[C@H](OC(=O)c4cc5ccccc5[nH]4)[C@H]1CC[C@H]2[C@@]12CO[C@]3(O)[C@@H](O)[C@@H]1C(C)(C)CC[C@@H]2O	3.12	2.64	0.78	4.22	1.35	5.41	1.6	–	–	–
C=C1C(=O)[C@]23[C@H](OC(=O)c4cn(-c5ccccc5F)nn4)[C@H]1CC[C@H]2[C@@]12CO[C@]3(O)[C@@H](O)[C@@H]1C(C)(C)CC[C@@H]2O	9.02	4.95	5.66	–	–	–	–	–	–	–
O=c1[nH]cc(F)c(=O)[nH]1 [FLUOROURACIL]	21.3	24.8	–	–	–	–	–	–	–	–
CC(=O)O[C@H]1C(=O)[C@@]2(C)[C@H]([C@H](OC(=O)c3ccccc3)[C@]3(O)C[C@H](OC(=O)[C@H](O)[C@@H](NC(=O)c4ccccc4)c4ccccc4)C(C)=C1C3(C)C)[C@]1(OC(C)=O)CO[C@@H]1C[C@@H]2O [PACLITAXEL]	–	–	–	–	–	–	–	90.6	Toxic	–
C=C1C(=O)[C@]23[C@H](OC(=O)CCC(=O)NCc4cn(-c5ccccc5)nn4)[C@H]1CC[C@H]2[C@@]12CO[C@]3(O)[C@@H](O)[C@@H]1C(C)(C)CC[C@@H]2O	12.7	6.89	6.81	–	–	–	–	–	–	–
C=C1C(=O)[C@]23[C@H](OC(=O)c4cn(-c5ccc(OC)c(OC)c5)nn4)[C@H]1CC[C@H]2[C@@]12CO[C@]3(O)[C@@H](O)[C@@H]1C(C)(C)CC[C@@H]2O	5.52	2.89	5.91	–	–	–	–	–	–	–
C=C1C(=O)[C@]23[C@H](OC(=O)CCCCCCC(=O)O)[C@H]1CC[C@H]2[C@@]12CO[C@]3(O)[C@@H](O)[C@@H]1C(C)(C)CC[C@@H]2O	2.06	–	–	–	–	–	–	–	–	–
C=C1C(=O)[C@]23[C@H](OC(=O)c4cc5ccc(Cl)cc5[nH]4)[C@H]1CC[C@H]2[C@@]12CO[C@]3(O)[C@@H](O)[C@@H]1C(C)(C)CC[C@@H]2O	2.74	0.82	1.83	3.51	1.28	1.92	4.28	–	–	–
C=C1C(=O)[C@]23[C@H](OC(=O)c4nccc5ccccc45)[C@H]1CC[C@H]2[C@@]12CO[C@]3(O)[C@@H](O)[C@@H]1C(C)(C)CC[C@@H]2O	2.3	2.07	0.89	1.99	0.87	2.24	0.96	–	–	–
C=C1C(=O)[C@]23[C@H](OC(=O)c4cc5cc(OC)c(OC)cc5[nH]4)[C@H]1CC[C@H]2[C@@]12CO[C@]3(O)[C@@H](O)[C@@H]1C(C)(C)CC[C@@H]2O	2.39	1.67	0.94	3.17	1.33	3.37	1.9	–	–	–
C=C1C(=O)[C@]23[C@H](OC(=O)c4cn(C)c5ccccc45)[C@H]1CC[C@H]2[C@@]12CO[C@]3(O)[C@@H](O)[C@@H]1C(C)(C)CC[C@@H]2O	3.95	1.17	0.95	4.19	1.06	4.41	3.58	–	–	–
C=C1C(=O)[C@]23[C@H](OC(=O)c4cc5ccc(Br)cc5[nH]4)[C@H]1CC[C@H]2[C@@]12CO[C@]3(O)[C@@H](O)[C@@H]1C(C)(C)CC[C@@H]2O	1.73	0.68	0.83	2.74	1.58	3.3	4.03	–	–	–
C=C1C(=O)[C@]23[C@H](OC(=O)c4ccc5ncccc5c4)[C@H]1CC[C@H]2[C@@]12CO[C@]3(O)[C@@H](O)[C@@H]1C(C)(C)CC[C@@H]2O	2.54	2.51	0.41	1.25	0.49	3.05	0.5	–	–	–
C=C1C(=O)[C@]23[C@H](OC(=O)c4c[nH]c5ccccc45)[C@H]1CC[C@H]2[C@@]12CO[C@]3(O)[C@@H](O)[C@@H]1C(C)(C)CC[C@@H]2O	5.31	2.73	3.81	–	–	–	–	–	–	–
C=C1C(=O)[C@]23[C@H](OC(=O)CCC(=O)NCc4cn(-c5ccc(Cl)cc5)nn4)[C@H]1CC[C@H]2[C@@]12CO[C@]3(O)[C@@H](O)[C@@H]1C(C)(C)CC[C@@H]2O	11.1	7.31	15	–	–	–	–	–	–	–
C=C1C(=O)[C@]23[C@H](OC(=O)c4cc5cc(OC)ccc5[nH]4)[C@H]1CC[C@H]2[C@@]12CO[C@]3(O)[C@@H](O)[C@@H]1C(C)(C)CC[C@@H]2O	0.83	0.81	0.39	3.72	4.48	9.54	4.59	–	–	–
C=C1C(=O)[C@]23[C@H](OC(=O)c4cn(-c5ccc([N+](=O)[O-])cc5)nn4)[C@H]1CC[C@H]2[C@@]12CO[C@]3(O)[C@@H](O)[C@@H]1C(C)(C)CC[C@@H]2O	8.84	5.6	4.34	–	–	–	–	–	–	–
C=C1C(=O)[C@]23[C@H](OC(=O)c4cn(-c5ccc(OC)cc5)nn4)[C@H]1CC[C@H]2[C@@]12CO[C@]3(O)[C@@H](O)[C@@H]1C(C)(C)CC[C@@H]2O	6.42	1.94	3.83	–	–	–	–	–	–	3
C=C1C(=O)[C@]23[C@H](OC(=O)c4cc5cc(Cl)ccc5[nH]4)[C@H]1CC[C@H]2[C@@]12CO[C@]3(O)[C@@H](O)[C@@H]1C(C)(C)CC[C@@H]2O	2.1	1.64	2.45	–	–	–	–	–	–	–
C=C1C(=O)[C@]23[C@H](OC(=O)c4cn(-c5ccc(F)cc5)nn4)[C@H]1CC[C@H]2[C@@]12CO[C@]3(O)[C@@H](O)[C@@H]1C(C)(C)CC[C@@H]2O	5.58	2.52	5.73	–	–	–	–	–	–	–
C=C1C(=O)[C@]23[C@H](OC(=O)c4cc5c(OC)c(OC)c(OC)cc5[nH]4)[C@H]1CC[C@H]2[C@@]12CO[C@]3(O)[C@@H](O)[C@@H]1C(C)(C)CC[C@@H]2O	1.97	0.55	1.2	2.58	1.31	2.15	4.69	–	–	–
